Experiment [1] concerns the target T1, Mitogen-activated protein kinase 14 (Homo sapiens, UniProt Q16539). As to the kind of experiment: Inhibition of anisomycin-induced p38alpha MAPK signalling in human MCF7 cells assessed as inhibition of ATF2 activation at 10 uM after 30 mins by SDS PAGE analysis. The experiment is classed as cell-based. A digest of the protocol: (§1)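 MCF-7 cells were preincubated with the compound at the indicated doses for 30 min, then stimulated with 10 μg/mL anisomycin for another 30 min. Total cell lysates were resolved by SDS-PAGE and immunoblotted with antibodies against phosphorylated ATF2, p38 and HSP27, with tubulin as the loading control.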

The target in experiment [2] is T1, Mitogen-activated protein kinase 14. Kind of experiment: Inhibition of anisomycin-induced p38alpha MAPK signalling in human MCF7 cells assessed as inhibition of HSP27 activation at 10 uM after 30 mins by SDS PAGE analysis. The experiment is classed as cell-based. A digest of the protocol: as §1
For experiment [3], the target named is Dual specificity mitogen-activated protein kinase kinase 6 (Homo sapiens) (UniProt P52564). Kind of experiment: Inhibition of anisomycin-induced MKK6 phosphorylation in human MCF7 cells at 1 to 10 uM after 30 mins by SDS PAGE analysis. The experiment is classed as cell-based.
Experiment [4] addresses Dual specificity mitogen-activated protein kinase kinase 3 (Homo sapiens) (UniProt P46734). As to the kind of experiment: Inhibition of anisomycin-induced MKK3 phosphorylation in human MCF7 cells at 1 to 10 uM after 30 mins by SDS PAGE analysis. The class given is cell-based.
The test system of another experiment is MCF7. Kind of experiment: Effect on p38alpha protein level in human MCF7 cells. The experiment is classed as functional, cell-based.
In experiment [5] the target is T1, Mitogen-activated protein kinase 14. As to the kind of experiment: Inhibition of p38alpha phosphorylation in human MCF7 cells at 0.5 to 10 uM after 30 mins by SDS PAGE analysis. The experiment is classed as cell-based. The essentials: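 MCF-7 cells were preincubated with compound for 30 min, then stimulated with 10 μg/mL anisomycin for another 30 min. Total cell lysates were resolved by SDS-PAGE and immunoblotted for phosphorylated ATF2, p38 and HSP27, with tubulin as the loading control.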

Activity calls are given as the source filed them. No cut-off for these calls is given here.

T1 sequence (Q16539 whole entry): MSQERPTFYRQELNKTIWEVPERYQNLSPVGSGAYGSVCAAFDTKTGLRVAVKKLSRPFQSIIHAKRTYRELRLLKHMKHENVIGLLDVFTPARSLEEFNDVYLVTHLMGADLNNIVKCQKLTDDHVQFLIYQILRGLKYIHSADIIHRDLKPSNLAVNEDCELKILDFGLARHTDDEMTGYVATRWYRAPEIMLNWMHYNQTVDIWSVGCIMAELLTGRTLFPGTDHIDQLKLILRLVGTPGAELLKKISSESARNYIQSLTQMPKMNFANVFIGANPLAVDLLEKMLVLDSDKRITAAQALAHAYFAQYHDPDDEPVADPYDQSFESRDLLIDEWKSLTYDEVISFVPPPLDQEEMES
Sequence of Dual specificity mitogen-activated protein kinase kinase 6 (Homo sapiens) (P52564 whole entry): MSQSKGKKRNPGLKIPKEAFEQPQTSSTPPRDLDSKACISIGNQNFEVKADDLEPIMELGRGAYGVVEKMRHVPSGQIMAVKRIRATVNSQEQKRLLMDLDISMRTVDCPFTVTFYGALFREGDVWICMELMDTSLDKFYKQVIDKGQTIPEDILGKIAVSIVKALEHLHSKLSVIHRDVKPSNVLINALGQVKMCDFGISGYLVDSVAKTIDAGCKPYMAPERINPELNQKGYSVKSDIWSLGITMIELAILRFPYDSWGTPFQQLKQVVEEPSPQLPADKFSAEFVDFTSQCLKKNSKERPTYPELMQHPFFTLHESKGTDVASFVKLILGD
Sequence of Dual specificity mitogen-activated protein kinase kinase 3 (Homo sapiens) (P46734 whole entry): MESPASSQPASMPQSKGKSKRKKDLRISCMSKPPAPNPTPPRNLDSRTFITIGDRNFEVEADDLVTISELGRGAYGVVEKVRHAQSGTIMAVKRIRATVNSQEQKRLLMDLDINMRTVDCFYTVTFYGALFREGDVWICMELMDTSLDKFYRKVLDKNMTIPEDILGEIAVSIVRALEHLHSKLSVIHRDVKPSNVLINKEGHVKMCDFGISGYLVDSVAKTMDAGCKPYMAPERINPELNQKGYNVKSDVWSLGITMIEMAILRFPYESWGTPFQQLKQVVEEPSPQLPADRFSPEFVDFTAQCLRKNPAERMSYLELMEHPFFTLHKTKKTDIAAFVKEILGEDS

As to `O=c1c(-c2ccc(F)cc2)c(-c2ccnc(NC3CCCCC3)c2)oc2ccccc12`, the Imax result in experiment [1] and in experiment [2] was “Active” throughout. For the same molecule, the inhibition result in experiment [3] and in experiment [4] was “inactive” each time. In the experiment with MCF7, the outcome was inactive. Further, the inhibition result in experiment [5] was “Active”.

The record behind these values is ChEMBL document CHEMBL2040781, “Design, synthesis, and biological evaluation of chromone-based p38 MAP kinase inhibitors” (J Med Chem, 2011).
